This passage reports IC50 and Activity results from ChEMBL document CHEMBL3351823, “Synthesis and biological evaluations of new analogs of 2-methoxyestradiol: inhibitors of tubulin and angiogenesis” (Eur J Med Chem, 2014).

pIC50: −log10 of the molar value. Activity calls are given as the source filed them. No cut-off for these calls is given here.

One assay deals with K562. Put plainly: Anticancer activity against human K562 cells assessed as cell growth inhibition after 5 days by MTT assay. The assay is classed as functional, cell-based. To be noted: K562, 120 h. In a few lines:
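Compounds dissolved in DMSO and serially diluted in medium. Equal volume added to cells at about 40,000 cells/ml, set by doubling time. K562 grown in RPMI with 2-mercaptoethanol, L-glutamine and 10% FCS, no antibiotics. Drug-free wells served as control. Growth read on a plate reader; IC50 taken graphically as % of control growth. Three experiments run in duplicate.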
With `COc1cc2c(cc1O)CC[C@@H]1[C@@H]2CC[C@]2(C)[C@@H](c3cccc4cnccc34)CC[C@@H]12`, the negative-log IC50 (pIC50) is 5.68.

Regarding `COc1cc2c(cc1O)CC[C@@H]1[C@@H]2CC[C@]2(C)C(c3cccnc3)=CC[C@@H]12`, the pIC50 is < 5.00.

With `COc1cc2c(cc1O)CC[C@@H]1[C@@H]2CC[C@]2(C)C(c3cccc4cnccc34)=CC[C@@H]12`, the pIC50 is 5.51.

`COc1cc2c(cc1O)CC[C@@H]1[C@@H]2CC[C@]2(C)C(c3ccccc3)=CC[C@@H]12`: the pIC50 was < 5.00.

Regarding `COc1cc2c(cc1O)CC[C@@H]1[C@@H]2CC[C@]2(C)[C@@H](c3cccc4c3CCCN4)CC[C@@H]12`, the pIC50 is 5.89.

For the compound `COc1cc2c(cc1O)CC[C@@H]1[C@@H]2CC[C@]2(C)C(c3ccc4ccncc4c3)=CC[C@@H]12`, the pIC50 is < 5.00.

In the case of `COc1cc2c(cc1O)CC[C@@H]1[C@@H]2CC[C@]2(C)[C@@H](O)CC[C@@H]12` [2-METHOXYESTRADIOL], the pIC50 was 6.10.

For `COc1cc2c(cc1O)CC[C@@H]1[C@@H]2CC[C@]2(C)C(c3cncc4ccccc34)=CC[C@@H]12`, the pIC50 was 6.30.

Tested on in another assay: not listed separately
Put plainly: Antiangiogenic activity in BAECs after 18 hrs by extracellular matrix assay. The assay is classed as functional, Bos taurus. The note with it: baec. Put shortly: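 Extracellular matrix thawed at 4 °C, 50 µl per well, set 10 min at 37 °C. Solid wells incubated 30 min with BAECs (30,000 cells/well), then given analogs at the same concentration. IC50 from three experiments run in duplicate.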
In turn, `COc1cc2c(cc1O)CC[C@@H]1[C@@H]2CC[C@]2(C)[C@@H](c3cccc4cnccc34)CC[C@@H]12` gave a pIC50 of 5.89.

With `COc1cc2c(cc1O)CC[C@@H]1[C@@H]2CC[C@]2(C)C(c3cccnc3)=CC[C@@H]12`, the pIC50 was < 5.00.

Consider `COc1cc2c(cc1O)CC[C@@H]1[C@@H]2CC[C@]2(C)C(c3cccc4cnccc34)=CC[C@@H]12`, for which the pIC50 was 5.62.

Consider `COc1cc2c(cc1O)CC[C@@H]1[C@@H]2CC[C@]2(C)C(c3ccccc3)=CC[C@@H]12`, for which the negative-log IC50 (pIC50) was < 5.00.

For `COc1cc2c(cc1O)CC[C@@H]1[C@@H]2CC[C@]2(C)[C@@H](c3cccc4c3CCCN4)CC[C@@H]12`, the pIC50 was 5.48.

As to `COc1cc2c(cc1O)CC[C@@H]1[C@@H]2CC[C@]2(C)C(c3ccc4ccncc4c3)=CC[C@@H]12`, the pIC50 is < 5.00.

On to `COc1cc2c(cc1O)CC[C@@H]1[C@@H]2CC[C@]2(C)[C@@H](O)CC[C@@H]12` [2-METHOXYESTRADIOL], for which the pIC50 is 5.49.

As to `COc1cc2c(cc1O)CC[C@@H]1[C@@H]2CC[C@]2(C)C(c3cncc4ccccc34)=CC[C@@H]12`, the pIC50 is 6.10.

Tested on in another assay: not listed separately
Put plainly: Anticancer activity against human OVCAR3 cells assessed as cell growth inhibition after 5 days by MTT assay. It is filed as functional, cell-based. To be noted: OVCAR-3, 120 h. Background: Formazan colour is commonly taken as a measure of viable cells.
Consider `COc1cc2c(cc1O)CC[C@@H]1[C@@H]2CC[C@]2(C)[C@@H](c3cccc4cnccc34)CC[C@@H]12`, for which the pIC50 is 5.52.

Turning to `COc1cc2c(cc1O)CC[C@@H]1[C@@H]2CC[C@]2(C)C(c3cccnc3)=CC[C@@H]12`, the pIC50 is < 5.00.

As to `COc1cc2c(cc1O)CC[C@@H]1[C@@H]2CC[C@]2(C)C(c3cccc4cnccc34)=CC[C@@H]12`, the pIC50 was 5.41.

As to `COc1cc2c(cc1O)CC[C@@H]1[C@@H]2CC[C@]2(C)C(c3ccccc3)=CC[C@@H]12`, the pIC50 was < 5.00.

Take `COc1cc2c(cc1O)CC[C@@H]1[C@@H]2CC[C@]2(C)[C@@H](c3cccc4c3CCCN4)CC[C@@H]12`: the pIC50 was 5.82.

For `COc1cc2c(cc1O)CC[C@@H]1[C@@H]2CC[C@]2(C)C(c3ccc4ccncc4c3)=CC[C@@H]12`, the pIC50 was < 5.00.

As for `COc1cc2c(cc1O)CC[C@@H]1[C@@H]2CC[C@]2(C)[C@@H](O)CC[C@@H]12` [2-METHOXYESTRADIOL], the pIC50 was 5.92.

As for `COc1cc2c(cc1O)CC[C@@H]1[C@@H]2CC[C@]2(C)C(c3cncc4ccccc34)=CC[C@@H]12`, the pIC50 was 6.40.

A further assay addresses Tubulin (Sus scrofa, UniProt P02554+P02550). Put plainly: Inhibition of porcine brain tubulin polymerization after 60 mins.
Conditions: not given
In a few lines:
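Wells pre-chilled at 4 °C for 30 min. Mixture of Mes buffer pH 6.6 with MgCl2, GTP, tubulin (50 µl of 11 mg/ml in Mes buffer) and test compound in DMSO. Absorbance recorded at 25 °C over 60 min. Change in optical density compared with untreated controls.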
The compound `COc1cc2c(cc1O)CC[C@@H]1[C@@H]2CC[C@]2(C)[C@@H](c3cccc4cnccc34)CC[C@@H]12` yielded an IC50 of 8100 nM.

The compound `COc1cc2c(cc1O)CC[C@@H]1[C@@H]2CC[C@]2(C)C(c3cccc4cnccc34)=CC[C@@H]12` showed an IC50 of 7200 nM.

Turning to `COc1cc2c(cc1O)CC[C@@H]1[C@@H]2CC[C@]2(C)[C@@H](c3cccc4c3CCCN4)CC[C@@H]12`, the IC50 turned out to be 3700 nM.

As for `COc1cc2c(cc1O)CC[C@@H]1[C@@H]2CC[C@]2(C)[C@@H](O)CC[C@@H]12` [2-METHOXYESTRADIOL], the IC50 came out at 2200 nM.

As to `COc1cc2c(cc1O)CC[C@@H]1[C@@H]2CC[C@]2(C)C(c3cncc4ccccc34)=CC[C@@H]12`, the half-inhibitory concentration (IC50) amounted to 4800 nM.

Tested on in a further assay: not listed separately
Put plainly: Anticancer activity against human WM35 cells assessed as cell growth inhibition after 5 days by MTT assay. The assay is classed as functional, cell-based. To be noted: WM35, 120 h.
As for `COc1cc2c(cc1O)CC[C@@H]1[C@@H]2CC[C@]2(C)[C@@H](c3cccc4cnccc34)CC[C@@H]12`, the pIC50 was 5.39.

Take `COc1cc2c(cc1O)CC[C@@H]1[C@@H]2CC[C@]2(C)C(c3cccnc3)=CC[C@@H]12`: the pIC50 was < 5.00.

In the case of `COc1cc2c(cc1O)CC[C@@H]1[C@@H]2CC[C@]2(C)C(c3cccc4cnccc34)=CC[C@@H]12`, the pIC50 is 5.29.

On to `COc1cc2c(cc1O)CC[C@@H]1[C@@H]2CC[C@]2(C)C(c3ccccc3)=CC[C@@H]12`, for which the negative logarithm of the IC50 (pIC50) was < 5.00.

Regarding `COc1cc2c(cc1O)CC[C@@H]1[C@@H]2CC[C@]2(C)[C@@H](c3cccc4c3CCCN4)CC[C@@H]12`, the pIC50 is 5.72.

Consider `COc1cc2c(cc1O)CC[C@@H]1[C@@H]2CC[C@]2(C)C(c3ccc4ccncc4c3)=CC[C@@H]12`, for which the pIC50 was < 5.00.

In the case of `COc1cc2c(cc1O)CC[C@@H]1[C@@H]2CC[C@]2(C)[C@@H](O)CC[C@@H]12` [2-METHOXYESTRADIOL], the pIC50 is 5.68.

Take `COc1cc2c(cc1O)CC[C@@H]1[C@@H]2CC[C@]2(C)C(c3cncc4ccccc34)=CC[C@@H]12`: the pIC50 is 6.15.

In the next assay the target is T1, Estrogen receptor (Homo sapiens) (UniProt P03372).
T1 sequence (whole entry): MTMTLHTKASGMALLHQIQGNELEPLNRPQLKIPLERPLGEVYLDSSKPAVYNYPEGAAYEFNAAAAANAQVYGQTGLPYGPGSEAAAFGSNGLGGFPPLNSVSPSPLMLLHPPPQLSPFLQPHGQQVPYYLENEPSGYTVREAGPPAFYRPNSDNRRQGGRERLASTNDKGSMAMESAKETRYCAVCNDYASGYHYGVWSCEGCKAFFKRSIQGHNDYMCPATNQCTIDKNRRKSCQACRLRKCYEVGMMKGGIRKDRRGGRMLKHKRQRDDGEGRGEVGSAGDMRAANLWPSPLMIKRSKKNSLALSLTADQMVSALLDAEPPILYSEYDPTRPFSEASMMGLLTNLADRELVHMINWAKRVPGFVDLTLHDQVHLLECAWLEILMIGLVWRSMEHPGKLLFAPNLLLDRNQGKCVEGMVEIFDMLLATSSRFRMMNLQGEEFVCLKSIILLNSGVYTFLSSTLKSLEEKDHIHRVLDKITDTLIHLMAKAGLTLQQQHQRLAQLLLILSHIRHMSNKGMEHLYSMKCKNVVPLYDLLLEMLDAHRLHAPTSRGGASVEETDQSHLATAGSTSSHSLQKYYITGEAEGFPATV
The assay can be described thus: Agonist activity at estrogen receptor (unknown origin) expressed in rat PC12 cells coexpressing ER-luc at 10 uM after 24 hrs. The assay is classed as cell-based. To be noted: PC-12. Put shortly:
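PC-12 cells plated at 7 × 10⁴ cells/ml, 37 °C, 5% CO₂; co-transfected with ERE-luc and ER one day after plating (liposome complexes in serum-free DMEM, serum medium restored after 3 h). Treated next day for 24 h; 0.1% DMSO solvent control, 17-β-estradiol positive control. Luciferase read with 1 mM luciferin, normalised to Renilla; 2 independent experiments, n = 3–5.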
In the case of `COc1cc2c(cc1O)CC[C@@H]1[C@@H]2CC[C@]2(C)C(c3cccnc3)=CC[C@@H]12`, the result was inactive.

As for `COc1cc2c(cc1O)CC[C@@H]1[C@@H]2CC[C@]2(C)[C@@H](c3cccc4c3CCCN4)CC[C@@H]12`, the outcome was inactive.

Turning to `COc1cc2c(cc1O)CC[C@@H]1[C@@H]2CC[C@]2(C)C(c3cncc4ccccc34)=CC[C@@H]12`, the result was inactive.

One may read the pIC50 as −log10 of the IC50, conventionally taken in molar units. By IC50 is commonly meant the point on the concentration scale where inhibition reaches its midpoint. The low end stands for inhibition by little substance, the high end for a need for much substance.
